Test results as given in ChEMBL document CHEMBL4017544 (J Med Chem, 2017).
Active and inactive are the calls of the source. The calls are words filed in the database; no cut-off is given here.

How the values were obtained:
[1] = biological target: Voltage-gated inwardly rectifying potassium channel KCNH2 (Homo sapiens, UniProt Q12809); assay: Inhibition of human ERG expressed in CHO cells at -80 mV holding potential by patch clamp assay; format: cell-based
[2] = system: Kidney; assay: In vivo drug metabolism in Sprague-Dawley rat assessed as CDDO-Me formation in kidney at 30 mg/kg, ip measured at 90 mins by LC-MS/MS analysis; format: ADME, organism-based; conditions: 1.5 h
Method in brief: (§1)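 Rats given a single ip injection, 20 mg/kg (0.04 mmol) of CDDO-Me or 30 mg/kg (0.04 mmol) of the prodrug; heart, kidney and liver collected over time; parent compound and liberated CDDO-Me measured by LC-MS/MS.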

[3] = Drug level in Sprague-Dawley rat heart at 30 mg/kg, ip measured at 90 mins by LC-MS/MS analysis; format: ADME, organism-based; conditions: read-out: Drug uptake; method in brief: as §1
[4] = system: Mus musculus; assay: Renoprotective activity in db/db mouse assessed as reduction in loss of foot processes at 1 to 2 mg/kg, ip administered trice per week for 12 consecutive weeks measured at 11 weeks post dose by TEM microscopic analysis; format: functional, organism-based
Method in brief: (§2)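 Male db/db mice (8 weeks old) were dosed i.p. three times weekly for 12 weeks in 5% Tween-80/0.9% saline, n = 6. Kidney tissue was fixed in 3% glutaraldehyde, cut into 80 nm ultrathin sections and examined by TEM. GBM thickness was measured at 30 random locations from three sections per kidney and averaged per mouse.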

[5] = system: Mus musculus; assay: Toxicity in db/db mouse assessed as change in body weight at 1 to 2 mg/kg, ip administered thrice per week for 12 consecutive weeks measured every other day; format: organism-based; conditions: in vivo
Method in brief: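 Male db/db mice (8 weeks old, specific pathogen-free, normal chow and filtered water ad libitum) were randomized and dosed i.p. three times weekly for 12 consecutive weeks; vehicle was 5% Tween-80 in 0.9% saline. Body weight and food and water consumption were recorded every other day.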

[6] = system: Mus musculus; assay: Renoprotective activity in db/db mouse assessed as reduction in mesangial expansion at 0.65 mg/kg, ip administered trice per week for 12 consecutive weeks measured at 11 weeks post dose by TEM microscopic analysis; format: functional, organism-based; method in brief: as §2
[7] = system: Mus musculus; assay: Antidiabetic nephropathic activity in db/db mouse assessed as increase in urinary creatinine at 0.65 mg/kg, ip administered thrice per week for 12 consecutive weeks measured at 24 hrs post 11 week administration; format: functional, organism-based
Method in brief: (§3)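 Male db/db mice, 8 weeks old, randomized; ip vehicle (5% Tween-80 in 0.9% saline) or drug three times weekly for 12 weeks, n = 6 per group. After 11 weeks, 24 h urine collected for volume, albumin and creatinine, with UACR calculated; blood then sampled for plasma BUN and uric acid. Mean ± SD, one-way ANOVA with Tukey test.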

[8] = system: Mus musculus; assay: Anti-diabetic nephropathic activity in db/db mouse assessed as reduction in urine albumin to creatinine ratio at 0.65 mg/kg, ip administered trice per week for 12 consecutive weeks measured at 24 hrs post 11 week administration; format: functional, organism-based; method in brief: as §3
[9] = system: Mus musculus; assay: Anti-diabetic nephropathic activity in db/db mouse assessed as reduction in plasma creatinine levels at 0.65 mg/kg, ip administered trice per week for 12 consecutive weeks measured at 11 weeks post dose; format: functional, organism-based
[10] = Drug level in Krebs buffer treated with 1-Hydroxyl-2-cyano-3-(4-(methyl-L-glutaminate-N5-yl)-benzyloxy)-12-oxo-oleana-2(3),9(11)-dien-28-oic Acid Methyl Ester assessed as bovine kidney GGT-mediated metabolite formation at 100 uM at pH 7.4 after 8 hrs by HPLC analysis; format: ADME, Bos taurus; conditions: cattle, pH 7.4, 8 h
Method in brief: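 Substrate at 100 μM in Krebs buffer, pH 7.4, 37 °C, with GGT (1 U/mL) and Gly-Gly acceptor (5 mM) for 8 h, in triplicate; acetonitrile (2 volumes) added, enzyme removed by centrifugation, products by HPLC.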

[11] = system: Mus musculus; assay: Anti-diabetic nephropathic activity in db/db mouse assessed as reduction in plasma urea nitrogen levels at 0.65 mg/kg, ip administered trice per week for 12 consecutive weeks measured 11 weeks post dose; format: functional, organism-based; method in brief: as §3
[12] = system: Mus musculus; assay: Anti-diabetic nephropathic activity in db/db mouse assessed as reduction in urinary albumin at 0.65 mg/kg, ip administered trice per week for 12 consecutive weeks measured at 24 hrs post 11 week administration; format: functional, organism-based; method in brief: as §3

Sequence of Voltage-gated inwardly rectifying potassium channel KCNH2 (Q12809 whole entry): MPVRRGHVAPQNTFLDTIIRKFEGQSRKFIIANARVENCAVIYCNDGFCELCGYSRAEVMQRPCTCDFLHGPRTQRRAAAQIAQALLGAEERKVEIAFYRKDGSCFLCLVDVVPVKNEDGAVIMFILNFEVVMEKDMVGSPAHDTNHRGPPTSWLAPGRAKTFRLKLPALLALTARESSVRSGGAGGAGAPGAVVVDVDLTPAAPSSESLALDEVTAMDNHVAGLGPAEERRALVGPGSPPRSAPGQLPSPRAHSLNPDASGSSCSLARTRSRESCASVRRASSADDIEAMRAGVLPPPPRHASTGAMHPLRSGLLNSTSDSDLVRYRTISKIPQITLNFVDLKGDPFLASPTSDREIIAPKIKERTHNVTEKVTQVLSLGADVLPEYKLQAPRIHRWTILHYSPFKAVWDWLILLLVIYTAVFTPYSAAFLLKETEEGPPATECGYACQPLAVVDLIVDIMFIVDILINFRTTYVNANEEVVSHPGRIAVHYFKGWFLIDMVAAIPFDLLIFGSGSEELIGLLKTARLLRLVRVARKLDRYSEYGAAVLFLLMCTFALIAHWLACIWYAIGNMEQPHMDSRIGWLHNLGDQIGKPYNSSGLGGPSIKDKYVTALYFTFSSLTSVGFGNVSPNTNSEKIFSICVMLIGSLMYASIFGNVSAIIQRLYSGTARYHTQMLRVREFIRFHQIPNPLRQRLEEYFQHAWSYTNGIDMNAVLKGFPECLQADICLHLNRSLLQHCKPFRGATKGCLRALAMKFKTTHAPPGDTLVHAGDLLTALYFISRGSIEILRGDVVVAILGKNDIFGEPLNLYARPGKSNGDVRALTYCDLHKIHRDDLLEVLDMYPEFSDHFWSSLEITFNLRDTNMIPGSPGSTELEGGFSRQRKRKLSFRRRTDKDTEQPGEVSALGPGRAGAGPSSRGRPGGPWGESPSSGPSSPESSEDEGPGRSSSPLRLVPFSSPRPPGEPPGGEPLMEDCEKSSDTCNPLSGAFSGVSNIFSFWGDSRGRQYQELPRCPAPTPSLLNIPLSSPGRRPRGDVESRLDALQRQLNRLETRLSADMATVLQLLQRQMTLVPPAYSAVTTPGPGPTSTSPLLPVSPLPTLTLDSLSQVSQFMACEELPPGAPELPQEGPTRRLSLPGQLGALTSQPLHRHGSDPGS

SMILES | IC50 [1] [µM] | Drug metabolism [2] [µg/g] | concentration at 1.5 h [3] [ng/g] | Activity [4] | Activity [5] | Activity [6] | Activity [7] | Activity [8] | Activity [9] | Drug metabolism [10] | Activity [11] | Activity [12]
COC(=O)[C@@H](N)CCC(=O)Nc1ccc(COC2=C(C#N)[C@H](O)[C@]3(C)C4=CC(=O)[C@@H]5[C@@H]6CC(C)(C)CC[C@]6(C(=O)OC)CC[C@@]5(C)[C@]4(C)CC[C@H]3C2(C)C)cc1 | > 200 | 0.18 | 1310 | Active | Non-Toxic |  |  |  |  |  |  | 
COC(=O)[C@]12CCC(C)(C)C[C@H]1[C@H]1C(=O)C=C3[C@@]4(C)C=C(C#N)C(=O)C(C)(C)[C@@H]4CC[C@@]3(C)[C@]1(C)CC2 [BARDOXOLONE METHYL] |  |  |  |  |  | Active | Active | Active | Active | Metabolite_Detected | Active | Active
